Assay results: ChEMBL document CHEMBL1131270, “Fluorescent probes for adenosine receptors: synthesis and biology of N6-dansylaminoalkyl-substituted NECA derivatives” (Bioorg Med Chem Lett, 1998)

Columns and labels:
Adenosine A2 receptor = Adenosine A2 receptor (Rattus norvegicus, UniProt P29276+P30543); assay: Binding affinity for adenosine A2 receptor of rat striatal membrane using [3H]CGS-21680
In short: (§1)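 Competition binding on rat membrane preparations: cerebral cortex for A1 with [3H]-CHA, striatum for A2 with [3H]-CGS 21680. Membrane preparation and assay followed an earlier published method. IC50 values were converted to Ki with the Cheng–Prusoff equation and reported as mean ± S.E. of three experiments.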

Adenosine receptor A3 = molecular target: T1, Adenosine receptor A3 (Rattus norvegicus, UniProt P28647); assay: Binding affinity for adenosine A3 receptor of rat testis membrane using [3H](R)-PIA
T1 sequence (P28647 whole entry): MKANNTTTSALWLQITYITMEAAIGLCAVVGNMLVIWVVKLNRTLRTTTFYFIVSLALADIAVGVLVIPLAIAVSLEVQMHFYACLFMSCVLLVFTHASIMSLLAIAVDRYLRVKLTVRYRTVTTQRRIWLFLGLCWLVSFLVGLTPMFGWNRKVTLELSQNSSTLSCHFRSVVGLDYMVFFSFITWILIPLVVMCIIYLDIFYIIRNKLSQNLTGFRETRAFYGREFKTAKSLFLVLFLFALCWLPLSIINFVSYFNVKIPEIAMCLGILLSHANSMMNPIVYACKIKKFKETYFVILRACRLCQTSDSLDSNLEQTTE
In short: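 Rat testis membranes were labelled with [3H]-(R)-PIA for A3 binding, with 150 nM DPCPX present to block A1 receptors. Membrane preparation and assay followed an earlier published method. IC50 values were converted to Ki by Cheng–Prusoff and reported as mean ± S.E. of three experiments.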

Adenosine receptor A1 = molecular target: T2, Adenosine receptor A1 (Rattus norvegicus, UniProt P25099); assay: Binding affinity for adenosine A1 receptor of rat cerebral cortex membrane using [3H]CHA; assay type: tissue-based; in short: as §1
T2 sequence (P25099 whole entry): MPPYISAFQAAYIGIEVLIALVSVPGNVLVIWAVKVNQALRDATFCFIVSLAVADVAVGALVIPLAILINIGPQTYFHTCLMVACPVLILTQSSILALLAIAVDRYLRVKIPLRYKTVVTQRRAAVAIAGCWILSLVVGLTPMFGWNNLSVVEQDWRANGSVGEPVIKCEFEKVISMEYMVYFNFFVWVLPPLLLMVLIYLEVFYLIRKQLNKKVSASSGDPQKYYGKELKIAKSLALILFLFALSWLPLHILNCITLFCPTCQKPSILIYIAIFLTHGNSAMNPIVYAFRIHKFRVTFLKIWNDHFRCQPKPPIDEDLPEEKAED

SMILES | Ki (Adenosine A2 receptor) [nM] | Ki (Adenosine receptor A3) [nM] | Ki (Adenosine receptor A1) [nM]
CCNC(=O)[C@H]1OC(n2cnc3c(NCCCCCCCCCCCCNS(=O)(=O)c4cccc5c(N(C)C)cccc45)ncnc32)[C@H](O)[C@@H]1O (stereo partly drawn) | > 10000 | 2500 | 3400
CCNC(=O)[C@H]1OC(n2cnc3c(NCCCNS(=O)(=O)c4cccc5c(N(C)C)cccc45)ncnc32)[C@H](O)[C@@H]1O (stereo partly drawn) | 4300 | 1800 | 42
CCNC(=O)[C@H]1OC(n2cnc3c(NCCCCNS(=O)(=O)c4cccc5c(N(C)C)cccc45)ncnc32)[C@H](O)[C@@H]1O (stereo partly drawn) | 9500 | 2000 | 70
CCNC(=O)[C@H]1OC(n2cnc3c(NCCCCCCCCCCNS(=O)(=O)c4cccc5c(N(C)C)cccc45)ncnc32)[C@H](O)[C@@H]1O (stereo partly drawn) | > 10000 | 1100 | 234
CCNC(=O)[C@H]1OC(n2cnc3c(NCCCCCCCCNS(=O)(=O)c4cccc5c(N(C)C)cccc45)ncnc32)[C@H](O)[C@@H]1O (stereo partly drawn) | > 10000 | 252 | 111
CCNC(=O)[C@H]1OC(n2cnc3c(NCCCCCCNS(=O)(=O)c4cccc5c(N(C)C)cccc45)ncnc32)[C@H](O)[C@@H]1O (stereo partly drawn) | 4300 | 3600 | 27
